Measured values as given in ChEMBL document CHEMBL4251575, “Design, synthesis, and biological evaluation of 1,3-diarylisoquinolines as novel topoisomerase I catalytic inhibitors” (Eur J Med Chem, 2018).
Active and inactive are the calls of the source. The calls are words filed in the database; no cut-off is given here.

Tests used:
Sus scrofa [1] = species on record: Sus scrofa; assay: Inhibition of porcine brain tubulin polymerization at 10 uM after 61 mins by spectroscopic analysis
Outline: (§1)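 Porcine brain tubulin at 1.5 mg/mL final in cold PEM buffer (80 mM Na-PIPES pH 6.9, 1 mM MgCl₂, 30% glycerol, 1 mM EGTA) with 1 mM GTP. Compounds were dissolved in DMSO and diluted in PEM. They were pre-warmed 2 min at 37 °C before tubulin was added. DMSO vehicle and paclitaxel controls. A340 was read each minute for 61 min at 37 °C.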

[2] = biological target: T1, DNA topoisomerase 1 (Homo sapiens) (UniProt P11387); assay: Inhibition of human recombinant DNA topoisomerase 1-mediated DNA relaxation at 100 uM incubated for 30 mins using pBR322 DNA substrate by ethidium bromide dye-based agarose gel electrophoresis
T1 sequence (whole entry): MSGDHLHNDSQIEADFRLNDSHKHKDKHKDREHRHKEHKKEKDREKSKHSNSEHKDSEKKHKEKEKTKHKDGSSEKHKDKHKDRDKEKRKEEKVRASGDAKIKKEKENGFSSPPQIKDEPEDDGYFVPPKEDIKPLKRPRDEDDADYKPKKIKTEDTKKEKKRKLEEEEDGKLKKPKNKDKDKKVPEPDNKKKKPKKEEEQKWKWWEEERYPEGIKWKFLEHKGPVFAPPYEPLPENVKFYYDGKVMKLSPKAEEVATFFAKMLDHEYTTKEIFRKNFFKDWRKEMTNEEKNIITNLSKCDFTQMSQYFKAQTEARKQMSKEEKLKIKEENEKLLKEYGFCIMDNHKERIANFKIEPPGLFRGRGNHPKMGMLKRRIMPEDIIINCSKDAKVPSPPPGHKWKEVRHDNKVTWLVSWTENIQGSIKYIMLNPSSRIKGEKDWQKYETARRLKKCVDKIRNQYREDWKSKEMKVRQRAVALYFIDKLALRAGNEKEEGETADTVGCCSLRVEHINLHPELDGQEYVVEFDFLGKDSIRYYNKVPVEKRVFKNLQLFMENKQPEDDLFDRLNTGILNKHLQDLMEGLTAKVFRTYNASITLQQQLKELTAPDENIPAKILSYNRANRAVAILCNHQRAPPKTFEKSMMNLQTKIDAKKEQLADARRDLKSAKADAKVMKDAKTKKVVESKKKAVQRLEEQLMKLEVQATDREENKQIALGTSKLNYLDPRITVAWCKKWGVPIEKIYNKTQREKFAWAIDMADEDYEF
Outline: (§2)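 pBR322 (100 ng) with recombinant human topo I (0.4 units) in 10 mM Tris-HCl pH 7.9, 150 mM NaCl, 0.1% BSA, 1 mM spermidine, 5% glycerol, 30 min at 37 °C. Stopped with sarcosyl/glycerol/dye and run on 1% agarose/TAE at 15 V for 7 h. EtBr-stained; supercoiled DNA quantified as % inhibition. Relative values are the ratio to the camptothecin control.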

[3] = biological target: T1, DNA topoisomerase 1 (Homo sapiens); assay: Inhibition of human recombinant DNA topoisomerase 1-mediated DNA relaxation at 20 uM incubated for 30 mins using pBR322 DNA substrate by ethidium bromide dye-based agarose gel electrophoresis relative to control camptothecin; outline: as §2
[4] = biological target: T1, DNA topoisomerase 1 (Homo sapiens); assay: Inhibition of human recombinant DNA topoisomerase 1-mediated DNA relaxation at 20 uM incubated for 30 mins using pBR322 DNA substrate by ethidium bromide dye-based agarose gel electrophoresis; outline: as §2
[5] = biological target: DNA topoisomerase 2-alpha (Homo sapiens) (UniProt P11388); assay: Inhibition of human DNA topoisomerase 2 alpha-mediated DNA relaxation at 100 uM incubated for 30 mins using pBR322 DNA substrate by ethidium bromide dye-based agarose gel electrophoresis relative to control etoposide
Sequence of DNA topoisomerase 2-alpha (Homo sapiens) (P11388 whole entry): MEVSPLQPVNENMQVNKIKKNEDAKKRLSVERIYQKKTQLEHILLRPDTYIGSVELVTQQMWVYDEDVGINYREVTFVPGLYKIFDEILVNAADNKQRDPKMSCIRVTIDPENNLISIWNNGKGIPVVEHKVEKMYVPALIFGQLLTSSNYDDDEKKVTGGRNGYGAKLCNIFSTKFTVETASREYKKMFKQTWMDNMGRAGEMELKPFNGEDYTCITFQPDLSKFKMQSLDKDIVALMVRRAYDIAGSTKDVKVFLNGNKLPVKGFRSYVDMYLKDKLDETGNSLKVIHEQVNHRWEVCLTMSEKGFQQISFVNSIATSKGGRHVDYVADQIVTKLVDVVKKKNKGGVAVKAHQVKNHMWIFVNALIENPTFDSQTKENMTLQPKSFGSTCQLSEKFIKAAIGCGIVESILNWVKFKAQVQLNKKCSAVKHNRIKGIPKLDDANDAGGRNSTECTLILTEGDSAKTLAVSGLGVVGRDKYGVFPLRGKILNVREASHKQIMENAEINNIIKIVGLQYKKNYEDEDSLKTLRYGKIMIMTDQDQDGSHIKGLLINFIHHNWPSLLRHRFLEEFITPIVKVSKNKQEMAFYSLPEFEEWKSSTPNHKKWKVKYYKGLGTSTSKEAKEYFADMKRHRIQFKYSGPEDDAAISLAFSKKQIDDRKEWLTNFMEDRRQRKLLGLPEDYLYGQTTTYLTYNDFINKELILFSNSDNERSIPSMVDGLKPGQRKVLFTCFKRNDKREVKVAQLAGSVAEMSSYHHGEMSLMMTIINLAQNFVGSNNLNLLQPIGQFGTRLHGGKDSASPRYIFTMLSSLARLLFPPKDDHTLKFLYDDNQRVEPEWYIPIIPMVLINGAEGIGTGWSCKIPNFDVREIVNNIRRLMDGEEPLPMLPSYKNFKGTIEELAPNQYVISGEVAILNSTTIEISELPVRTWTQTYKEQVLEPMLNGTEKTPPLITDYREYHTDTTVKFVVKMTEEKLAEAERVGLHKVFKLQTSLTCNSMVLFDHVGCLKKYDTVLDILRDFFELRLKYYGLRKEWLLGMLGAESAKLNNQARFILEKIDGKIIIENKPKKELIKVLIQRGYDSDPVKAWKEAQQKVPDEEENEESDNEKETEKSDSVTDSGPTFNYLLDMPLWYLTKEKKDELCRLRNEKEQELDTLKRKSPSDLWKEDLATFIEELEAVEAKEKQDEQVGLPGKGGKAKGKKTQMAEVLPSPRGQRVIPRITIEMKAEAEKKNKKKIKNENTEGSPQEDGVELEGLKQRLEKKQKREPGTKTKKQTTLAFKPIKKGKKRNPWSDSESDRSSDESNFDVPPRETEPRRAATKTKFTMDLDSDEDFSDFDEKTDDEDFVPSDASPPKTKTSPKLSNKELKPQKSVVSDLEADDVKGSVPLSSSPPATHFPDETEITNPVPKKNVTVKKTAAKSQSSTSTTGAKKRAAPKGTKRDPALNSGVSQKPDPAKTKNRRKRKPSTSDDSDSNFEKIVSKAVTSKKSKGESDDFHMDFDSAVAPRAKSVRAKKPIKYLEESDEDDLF
Outline: (§3)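 Stopped with EDTA and run on 1% agarose/TAE at 25 V for 4 h. EtBr-stained; supercoiled DNA quantified as % inhibition. Relative values are the ratio to the etoposide control.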

Sus scrofa [6] = species on record: Sus scrofa; assay: Induction of porcine brain tubulin polymerization at 10 uM after 61 mins by spectroscopic analysis; outline: as §1
T47D = assay: Cytotoxicity against human T47D cells after 72 hrs by cell counting kit-8 analysis; format: functional, cell-based
Outline: (§4)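 Cells seeded at 2×10^5 or 1×10^5 per well, grown overnight in medium with 10% FBS at 37 °C, 5% CO₂, then FBS-starved 4 h. Graded compound concentrations given for 72 h. CCK-8 then added for 4 h and absorbance read at 450 nm. IC50 from a four-parameter logistic fit; mean ± S.D. of three experiments, each in triplicate.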

[7] = biological target: T1, DNA topoisomerase 1 (Homo sapiens); assay: Inhibition of human recombinant DNA topoisomerase 1-mediated DNA relaxation at 100 uM incubated for 30 mins using pBR322 DNA substrate by ethidium bromide dye-based agarose gel electrophoresis relative to control camptothecin; outline: as §2
HCT-15 = assay: Cytotoxicity against human HCT15 cells after 72 hrs by cell counting kit-8 analysis; format: functional, cell-based; settings: HCT-15, 72 h; outline: as §4
[8] = biological target: DNA topoisomerase 2-alpha (Homo sapiens) (UniProt P11388); assay: Inhibition of human DNA topoisomerase 2 alpha-mediated DNA relaxation at 100 uM incubated for 30 mins using pBR322 DNA substrate by ethidium bromide dye-based agarose gel electrophoresis; outline: as §3
MCF-10A = assay: Cytotoxicity against human MCF10A cells after 72 hrs by cell counting kit-8 analysis; format: cell-based; outline: as §4
[9] = biological target: DNA topoisomerase 2-alpha (Homo sapiens) (UniProt P11388); assay: Inhibition of human DNA topoisomerase 2 alpha-mediated DNA relaxation at 20 uM incubated for 30 mins using pBR322 DNA substrate by ethidium bromide dye-based agarose gel electrophoresis; outline: as §3
[10] = biological target: DNA topoisomerase 2-alpha (Homo sapiens) (UniProt P11388); assay: Inhibition of human DNA topoisomerase 2 alpha-mediated DNA relaxation at 20 uM incubated for 30 mins using pBR322 DNA substrate by ethidium bromide dye-based agarose gel electrophoresis relative to control etoposide; outline: as §3
[11] = biological target: T1, DNA topoisomerase 1 (Homo sapiens); assay: Inhibition of free DNA topoisomerase-1 in human T47D cells at 50 uM assessed as suppression of camptothecin-induced decrease in free topoisomerase-1 levels pre-treated before camptothecin addition and measured after 2 hrs by band depletion assay; format: cell-based
[12] = biological target: T1, DNA topoisomerase 1 (Homo sapiens); assay: Poison activity at topoisomerase 1 in human T47D cells assessed as induction of induction of DNA damage by measuring tail DNA levels at 5 uM after 24 hrs by SYBR Green staining-based comet assay; format: cell-based
Outline: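 T47D cells seeded 1 x 10⁵ per well, treated 24 h, trypsinised, resuspended in ice-cold PBS, embedded in low-melting agarose on slides. Lysed 30 min at 4 °C in the dark, alkaline unwinding (pH > 13) 30 min at r.t., alkaline electrophoresis 20 min at 15 V, SYBR Green staining, fluorescence microscopy; % tail DNA versus untreated control.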

[13] = biological target: T1, DNA topoisomerase 1 (Homo sapiens); assay: Inhibition of DNA topoisomerase-1 in human T47D cells assessed as decrease in free topoisomerase-1 levels incubated for 2 hrs by band depletion assay; format: cell-based
Outline: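 T47D cells seeded at 2×10^5 in 60-mm plates. On day 2 they were treated 2 h at 37 °C, harvested by trypsin and held in PBS containing the same compound concentration. Lysis in 62.5 mM Tris-HCl pH 6.8, 1 mM EDTA, 2% SDS with sonication, then centrifuged. 50 µg protein run on 8% SDS-PAGE; Western blot for free topo I with ECL detection.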

DNA = assay: Binding affinity to […] (unknown origin) at 100 uM preincubated for 30 mins in presence of Hoechst 33342 followed by compound addition measured after 30 mins by fluorescence assay; format: nucleic-acid assay
Outline: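 ctDNA (30 µM final) pre-mixed with Hoechst 33342 (1 µg/mL final) in 10 mM Tris (pH 7.2), 30 min at r.t. with shaking. Compound then added (0–100 μM series; DMSO 1% in all wells, DMSO-only control) and incubated 30 min at r.t. Fluorescence read at 361 nm excitation, emission spectrum 400–600 nm.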

Sus scrofa [14] = species on record: Sus scrofa; assay: Inhibition of porcine brain tubulin polymerization at 15 uM after 61 mins by spectroscopic analysis; outline: as §1
[15] = biological target: T1, DNA topoisomerase 1 (Homo sapiens); assay: Poison activity at topoisomerase 1 in human T47D cells assessed as induction of induction of DNA damage by measuring tail DNA levels at 10 uM after 24 hrs by SYBR Green staining-based comet assay; format: cell-based
Outline: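 T47D cells seeded at 1×10^5 per well and treated 24 h, then trypsinized and suspended in ice-cold PBS. Embedded in low-melting agarose, lysed 30 min at 4 °C and alkaline-unwound (pH > 13) 30 min at r.t. Alkaline electrophoresis 20 min at 15 V, then SYBR Green stain and fluorescence microscopy. Read-out is % tail DNA versus untreated and CPT controls.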

[16] = biological target: T1, DNA topoisomerase 1 (Homo sapiens); assay: Poison activity at human topoisomerase 1 assessed as induction of relaxation of pHOT1 DNA substrate at 1000 uM incubated for 30 mins by ethidium bromide dye-based agarose gel electrophoresis analysis
Outline: (§5)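 pHOT1 (100 ng) relaxed first with topo I (3 units) in 10 mM Tris-HCl pH 7.5, 1 mM EDTA, 30 min at 37 °C. Compound then added for a further 30 min at 37 °C; amsacrine positive control at 100–1000 μM. Stopped with 1% SDS and run on 1% agarose at 15 V/cm for 12–15 h. EtBr-stained and imaged.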

[17] = biological target: T1, DNA topoisomerase 1 (Homo sapiens); assay: Poison activity at topoisomerase 1 (unknown origin) assessed as […] in enzyme mediated DNA cleavage complex formation by measuring increase in nicked DNA level at 500 uM using supercoiled pBR322 plasmid DNA as substrate after 20 mins by ethidium bromine dye-based agarose gel electrophoresis analysis
Outline: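 Supercoiled pBR322 (100 ng) pre-reacted 10 min with topo I (3 units), then compound added for 20 min at 37 °C. Stopped with 0.5% sarcosyl and digested with proteinase K at 45 °C for 30 min, then heated 2 min at 70 °C. Run on 1.5% agarose/TAE containing 0.5 μg/mL EtBr; nicked DNA versus DMSO control, CPT as poison control.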

[18] = biological target: T1, DNA topoisomerase 1 (Homo sapiens); assay: Poison activity at human topoisomerase 1 assessed as induction of relaxation of pHOT1 DNA substrate at 100 to 1000 uM incubated for 30 mins by ethidium bromide dye-based agarose gel electrophoresis analysis; outline: as §5

Structure (SMILES) | inhibition (Sus scrofa [1]) | inhibition [2] [%] | Ratio [3] | inhibition [4] [%] | Ratio [5] | Tubulin polymerization induction (Sus scrofa [6]) | IC50 (T47D) [µM] | Ratio [7] | IC50 (HCT-15) [µM] | inhibition [8] [%] | IC50 (MCF-10A) [µM] | further results
COc1cc(OC)cc(-c2cc3ccc(N(C)C)cc3c(-c3cccc(N)c3)n2)c1 | inactive | 73.1 | 2.5 | 71.5 | 0.04 | inactive | 3.59 | 1.12 | 2.53 | 2.5 | 42 | –
COc1cc(OC)cc(-c2cc3ccccc3c(-c3ccc(O)cc3)n2)c1 | inactive | 0 | – | – | 0.82 | inactive | 0.78 | 0 | 2.78 | 51.2 | 7.28 | inhibition [9]: 40%; Ratio [10]: 1.17
COc1ccc(-c2cc3cc(C)ccc3c(-c3cccc(N)c3)n2)c(C)c1 | – | 79.7 | 2.53 | 72.4 | 0.06 | inactive | 0.74 | 1.22 | 2.77 | 4.1 | 5.74 | inhibition [11]: Active; Activity [12]: 5.82%; inhibition [13]: inactive; Activity (DNA): inactive; inhibition (Sus scrofa [14]): Active; Activity [15]: 9.43%; Activity [16]: inactive; Activity [17]: inactive
COc1cc(NS(C)(=O)=O)ccc1Nc1c2ccccc2nc2ccccc12 | – | – | – | – | – | – | – | – | – | – | – | Activity [18]: Active
COc1cc(OC)cc(-c2cc3ccccc3c(-c3cccc(O)c3)n2)c1 | inactive | 0 | – | – | 0.59 | inactive | 0.76 | 0 | 0.84 | 37.3 | 6.77 | inhibition [9]: 30.9%; Ratio [10]: 0.9
COc1ccc(-c2cc3cc(C)ccc3c(-c3cccc(O)c3)n2)c(C)c1 | Active | 73.4 | 2.46 | 70.4 | 0.2 | inactive | 0.56 | 1.13 | 1.75 | 12.3 | 5.05 | –
CC[C@@]1(O)C(=O)OCc2c1cc1n(c2=O)Cc2cc3ccccc3nc2-1 | – | – | – | – | – | – | – | – | – | – | – | Activity [12]: 25%
COc1ccc(/C=C\c2cc(OC)c(OC)c(OC)c2)cc1O | 100% | – | – | – | – | – | – | – | – | – | – | –
CC(=O)O[C@H]1C(=O)[C@@]2(C)[C@H]([C@H](OC(=O)c3ccccc3)[C@]3(O)C[C@H](OC(=O)[C@H](O)[C@@H](NC(=O)c4ccccc4)c4ccccc4)C(C)=C1C3(C)C)[C@]1(OC(C)=O)CO[C@@H]1C[C@@H]2O | – | – | – | – | – | – | – | – | – | – | – | Activity (Sus scrofa [6]): Active
